This is an account of results in ChEMBL document CHEMBL4706606, “Re-evaluating pretomanid analogues for Chagas disease: Hit-to-lead studies reveal both in vitro and in vivo trypanocidal efficacy” (Eur J Med Chem, 2020).

Series [1] can be described thus: Selectivity index, ratio of IC50 for cytotoxicity against rat 3T3 cells to IC50 for antitrypanosomal activity against Trypanosoma cruzi Tulahuen strain C2C4 amastigotes infected in rat 3T3 cells. The note with it: 3T3 cells.
Series [2] relates to Trypanosoma cruzi. As to the kind of experiment: Antitrypanosomal activity against Trypanosoma cruzi Tulahuen strain C2C4 amastigotes infected in rat L6 cells assessed as inhibition of parasite growth incubated for 96 hrs by chlorophenol red-fl-D-galactopyranoside based colorimetric analysis. The format is functional, organism-based. The note with it: for IC50: Tulahuen strain C2C4, L6, 96 h; for IC90: Tulahuen strain C2C4, L6, time 96 hrs. The essentials:
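Tulahuen strain TcVI T. cruzi expressing β-galactosidase, grown in L6 rat skeletal myoblast host cells. IC50/IC90 growth inhibition. Each value is the mean of ≥2 independent determinations using fresh sample stock.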

The subject of another series is L6. The series can be described thus: Cytotoxicity against rat L6 cells assessed as reduction in cell viability incubated for 72 hrs by alamar blue assay. The series is classed as ADME, cell-based. The note with it: L6, 72 h. On the technique in general: Alamar Blue is a resazurin reagent that responds to reducing activity.
A short description of series [3]: Kinetic solubility of compound in water sonicated for 15 mins by HPLC analysis.
Series [4] concerns Trypanosoma cruzi. As to the kind of experiment: Antitrypanosomal activity against Trypanosoma cruzi Tulahuen strain C2C4 amastigotes infected in […] cells assessed as reduction in parasite growth incubated for 48 hrs by chlorophenol red-fl-D-galactopyranoside based colorimetric analysis. The format is functional, organism-based. The note with it: for IC50: Tulahuen strain C2C4, NIH3T3, 48 h; for IC90: Tulahuen strain C2C4, NIH3T3, time 48 hrs.

Series [5] is described as follows: Cytotoxicity against rat 3T3 cells assessed as reduction in cell viability incubated for 72 hrs by alamar blue assay. The series is classed as ADME, cell-based. The conditions noted are these: NIH3T3, 72 h.
Series [6] deals with Trypanosoma cruzi. The series can be described thus: Antitrypanosomal activity against Trypanosoma cruzi Tulahuen strain C2C4 amastigotes infected in […] cells assessed as reduction in parasite growth incubated for 48 hrs by chlorophenol red-fl-D-galactopyranoside based colorimetric analysis relative to control. The series is classed as functional.
Series [7] in a line: Inhibition of Trypanosoma cruzi Tulahuen C4 strain CYP51 expressed in Escherichia coli by fluorescence based assay.
In series [8] the test system is Trypanosoma cruzi. The series can be described thus: Antitrypanosomal activity against Trypanosoma cruzi Y strain amastigotes infected in U2OS cells assessed as inhibition of parasite growth at 0.37 ug/ml by image-based assay relative to control.
Series [9] can be described thus: Half life in human liver microsomes incubated for 60 mins. On the technique in general: Liver microsomes are vesicles of endoplasmic reticulum, rich in cytochrome P450 enzymes.
Series [10] is described as follows: Selectivity index, ratio of IC50 for cytotoxicity against rat L6 cells to IC50 for antitrypanosomal activity against Trypanosoma cruzi Tulahuen strain C2C4 amastigotes infected in rat L6 cells.
Series [11] is described as follows: Plasma concentration in Swiss mouse at 50 mg/kg, po measured upto 24 hrs by LC-MS/MS analysis.
Series [12] has as its system Trypanosoma cruzi. The series can be described thus: Antitrypanosomal activity against Trypanosoma cruzi amastigotes assessed as inhibition of parasite growth at 10 ug/ml relative to control.
A further series deals with Cytochrome P450 3A4 (Homo sapiens, UniProt P08684). As to the kind of experiment: Inhibition of CYP3A4 in human liver microsome using testosterone as substrate.
Cytochrome P450 3A4, sequence (P08684 whole entry): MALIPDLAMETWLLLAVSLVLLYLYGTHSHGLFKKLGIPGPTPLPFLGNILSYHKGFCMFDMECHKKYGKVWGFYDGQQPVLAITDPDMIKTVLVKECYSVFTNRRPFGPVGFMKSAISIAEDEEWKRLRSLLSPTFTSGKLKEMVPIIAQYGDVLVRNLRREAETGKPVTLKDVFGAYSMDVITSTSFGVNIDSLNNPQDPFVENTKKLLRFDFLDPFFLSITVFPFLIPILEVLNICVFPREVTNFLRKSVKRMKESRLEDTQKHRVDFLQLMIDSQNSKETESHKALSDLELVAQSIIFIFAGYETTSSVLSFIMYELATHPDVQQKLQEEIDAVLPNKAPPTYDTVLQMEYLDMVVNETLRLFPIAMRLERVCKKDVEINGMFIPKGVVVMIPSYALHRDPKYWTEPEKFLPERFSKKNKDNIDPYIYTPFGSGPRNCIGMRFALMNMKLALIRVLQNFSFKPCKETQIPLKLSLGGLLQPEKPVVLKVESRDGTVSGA
Series [13] concerns Trypanosoma cruzi. The series can be described thus: Antitrypanosomal activity against bloodstream trypomastigotes form of Trypanosoma cruzi Tulahuen strain C2C4 infected in Swiss mouse assessed as reduction in parasitemia at 50 mg/kg, po qd administered for 20 days starting from day 8 post infection and measured for 28 days by neubauer haemocytometer based microscopic analysis. The format is functional, organism-based. The conditions noted are these: time 20.0 day. The essentials: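 Female Swiss mice, 5 per group, infected i.p. with 5 x 10^4 bloodstream trypomastigotes (Tulahuen). Oral dosing once daily for 20 days from day 8 p.i., vehicle HPMC-SV with 5% DMSO. Tail blood, 3 μL diluted 1:10 in RBC lysis, counted by haemocytometer on days 8–28 p.i.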

Series [14] relates to Trypanosoma cruzi. The series can be described thus: Antitrypanosomal activity against Trypanosoma cruzi Y strain amastigotes infected in U2OS cells assessed as inhibition of parasite growth at 3.3 ug/ml by image-based assay relative to control.
In series [15] the test system is Trypanosoma cruzi. As to the kind of experiment: Antitrypanosomal activity against bloodstream trypomastigotes form of Trypanosoma cruzi CL Brener infected in BALB/c mouse assessed as reduction in parasite in caecum at 50 mg/kg, po qd administered for 5 days starting from day 114 post infection followed by cyclophosphamide induced immunosuppression on days 135, 139 and 143 post infection and measured for 149 days by bioluminescence analysis. The format is functional, organism-based. The note with it: time 5.0 day. The essentials: (§1)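 Female BALB/c mice, 8 weeks old, ~18 g, 5 per group. Infected i.p. with 10^3 bloodstream trypomastigotes of bioluminescent CL Brener (pTRIX2-RE9h). From day 114 p.i., oral dosing once daily for 5 days: reference drugs at 100 mg/kg in HPMC-SV with 5% DMSO, PEG400 vehicle at 50 mg/kg. Cyclophosphamide 200 mg/kg i.p. on days 135, 139 and 143. Final imaging day 149. Ex vivo organ bioluminescence days 149-151.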

In series [16] the test system is Trypanosoma cruzi. The series can be described thus: Antitrypanosomal activity against bloodstream trypomastigotes form of Trypanosoma cruzi CL Brener infected in BALB/c mouse assessed as reduction of parasite in mouth/nasal region at 50 mg/kg, po qd administered for 5 days starting from day 114 post infection followed by cyclophosphamide induced …. The series is classed as functional, organism-based. The conditions noted are these: time 5.0 day.

For series [17], the system named is Trypanosoma cruzi. The series can be described thus: Antitrypanosomal activity against bloodstream trypomastigotes form of Trypanosoma cruzi CL Brener infected in BALB/c mouse assessed as reduction of parasite in small intestine at 50 mg/kg, po qd administered for 5 days starting from day 114 post infection followed by cyclophosphamide induced …. The series is classed as functional, organism-based. The conditions noted are these: time 5.0 day.

Series [18] in a line: Thermodynamic solubility of compound in PEG400. The series is classed as physicochemical.
The subject of series [19] is Trypanosoma cruzi. The series can be described thus: Antitrypanosomal activity against bloodstream trypomastigotes form of Trypanosoma cruzi CL Brener infected in BALB/c mouse assessed as reduction in parasitemia at 50 mg/kg, po administered 5 days after 114 days post infection followed by cyclophosphamide induced immunosuppression on day 143 post infection and measured for 149 days by bioluminescence analysis. The series is classed as functional, organism-based. The conditions noted are these: time 5.0 day. The essentials: as §1

In series [20] the test system is Trypanosoma cruzi. The series can be described thus: Antitrypanosomal activity against bloodstream trypomastigotes form of Trypanosoma cruzi Tulahuen strain C2C4 infected in Swiss mouse assessed as reduction in parasitemia at 20 mg/kg, po qd administered for 20 days starting from day 8 post infection followed by cyclophosphamide induced immunosuppression […] and measured for 51 days by neubauer haemocytometer based microscopic analysis. The series is classed as functional, organism-based. The note with it: time 20.0 day. The essentials:
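Same infection (female Swiss mice, 5 x 10⁴ trypomastigotes ip) and 20-day oral course from day 8 p.i. After 10 days' rest, mice with very low or undetectable parasitemia got three cycles of cyclophosphamide, 50 mg/kg ip daily for 4 days then 3 days' rest, starting day 37 p.i. Blood parasitemia checked on days 37, 44, 51 and 58 p.i. by haemocytometer, with PCR detection also used.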

Series [21] deals with Trypanosoma cruzi. The series can be described thus: Antitrypanosomal activity against bloodstream trypomastigotes form of Trypanosoma cruzi Tulahuen strain C2C4 infected in Swiss mouse assessed as reduction in parasitemia at 20 mg/kg, po qd administered for 20 days starting from day 8 post infection and measured for 28 days by neubauer haemocytometer based microscopic analysis. The series is classed as functional, organism-based. The conditions noted are these: time 20.0 day. The essentials:
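Female Swiss mice, 5 per group, infected intraperitoneally with 5 x 10⁴ bloodstream trypomastigotes (Tulahuen). Oral dosing once daily for 20 days from day 8 p.i., with the commercial formulation diluted in water for injection. Tail blood (3 μL) taken on days 8 (predose), 9, 12, 14, 16, 19, 21 and 28 p.i., diluted 1:10 in red cell lysis buffer and counted by haemocytometer.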

Converted amounts (≈) assume the structure as drawn. The source made the active and inactive calls.

`O=[N+]([O-])c1cn2c(n1)OC[C@@H](OCC#Cc1ccc(-c3ccc(OC(F)(F)F)cc3)cn1)C2`: the selectivity ratio was more than 51 in series [1] and more than 313 in [10]. The IC50 in the series on Trypanosoma cruzi [2] is 0.32 µM; with L6, more than 100 µM; in the series with Trypanosoma cruzi [4] it was 0.73 µM; in series [5], more than 37 µM; in series [7] it was more than 10 µM. For the same compound, the IC90 with Trypanosoma cruzi [2] was found to be 0.99 µM; with Trypanosoma cruzi [4] it was 1 µM. In [3], this compound had a kinetic solubility at 0.25 h of 0.49 µg/mL (≈ 1.06 µM). The “%max” value in the series with Trypanosoma cruzi [6] was determined as 99%. Moreover, the inhibition at 0.37 µg/mL in the series on Trypanosoma cruzi [8] came out at 44%. The compound also came in with a half-life at 1 h in series [9] of more than 4.17 h.
Regarding `O=[N+]([O-])c1cn2c(n1)OC[C@@H](OCc1ccc(-c3ccc(C(F)(F)F)cc3Cl)cc1)C2`, the figures for the IC50 with Trypanosoma cruzi [2], in the series on L6 and at Cytochrome P450 3A4 were 3.7 µM, 34 µM and more than 20 µM, respectively. Moreover, the IC90 in the series with Trypanosoma cruzi [2] is 8 µM. The compound further returned a kinetic solubility at 0.25 h in series [3] of 0.48 µg/mL (≈ 1.06 µM). In addition, the concentration at 24 h in series [11] came out at 9.1 µM. The inhibition at 10 µg/mL with Trypanosoma cruzi [12] came out at 94%. In series [9], this compound showed a half-life at 1 h of more than 4.17 h. Moreover, in [10], the selectivity ratio amounted to 9.2.
For the compound `CC1(COc2ccc(OC(F)(F)F)cc2)CCn2cc([N+](=O)[O-])nc2O1` (configuration not stated), in the series on Trypanosoma cruzi [2], the IC50 came out at 0.45 µM and the IC90 is 0.93 µM. Besides, in the series on Trypanosoma cruzi [4], the IC90 is 1 µM. For the same compound, in the series on Trypanosoma cruzi [6], the “%max” value turned out to be 100%. For the same compound, the result in the series on Trypanosoma cruzi [13] was Active. The inhibition at 3.3 µg/mL in the series on Trypanosoma cruzi [14] worked out at 52%.
Take `O=[N+]([O-])c1cn2c(n1)OC[C@H](Oc1ccc(OC(F)(F)F)cc1)C2`: the outcome in the series on Trypanosoma cruzi [15], with Trypanosoma cruzi [16], in the series with Trypanosoma cruzi [17] and in the series with Trypanosoma cruzi [19] was Active. Besides, the selectivity ratio in [1] is more than 61; in [10] it was more than 250. In addition, the half-maximal inhibitory concentration (IC50) in the series on Trypanosoma cruzi [2] was 0.4 µM; in the series on L6 it was more than 100 µM; with Trypanosoma cruzi [4], 1.2 µM; in series [5] it was more than 73 µM; in series [7], more than 10 µM. For the same compound, the IC90 in the series on Trypanosoma cruzi [2] is 1 µM; in the series with Trypanosoma cruzi [4], 1.7 µM. In the series on Trypanosoma cruzi [6], the “%max” value is recorded as 99%. Further, in series [11], the concentration at 24 h turned out to be 11 µM. The solubility (thermodynamic) in series [18] was 21000 µg/mL (≈ 60800 µM).
Turning to `CC[C@@H]([C@H](C)O)n1ncn(-c2ccc(N3CCN(c4ccc(OC[C@@H]5CO[C@@](Cn6cncn6)(c6ccc(F)cc6F)C5)cc4)CC3)cc2)c1=O` [POSACONAZOLE], the selectivity ratio in series [1] is more than 833. Also, the result in the series with Trypanosoma cruzi [20] and in the series with Trypanosoma cruzi [21] was Active. The IC50 is 0.0012 µM in the series with Trypanosoma cruzi [4], more than 1 µM in series [5] and 0.052 µM in series [7]. For the same compound, the IC90 in the series with Trypanosoma cruzi [4] amounted to 0.0049 µM. Also, in the series on Trypanosoma cruzi [6], the “%max” value is on record as 85%.

As usually defined, the IC50 is the midpoint of a concentration-inhibition curve. As usually defined, the IC90 is the concentration at which the effect reaches the 90% level. Broadly, the kinetic solubility is solubility judged after dilution from a stock solution rather than from solid. As usually defined, the inhibition is the change of the read-out against control, counted positive when it falls. As usually defined, the half-life is the time needed for the level to fall by half in the phase considered. Higher therefore signals slow loss. For orientation: thermodynamic solubility means solubility found after equilibrating the solid with the medium.
